Experimental data taken from ChEMBL document CHEMBL1129449 (J Med Chem, 1996).

Key:
D(1A) dopamine receptor = D(1A) dopamine receptor (Rattus norvegicus, UniProt P18901); assay: Binding affinity at Dopamine receptor D1 in rat neostriatum by [3H]-SCH- 23390 displacement.; type: tissue-based, Striatum
Method in brief: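 Tissue: sections of neostriatum from male Sprague–Dawley rats (250–300 g). Test substances dissolved in distilled water. Values are mean ± SEM of five to seven independent experiments, each run in triplicate.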

D(2) dopamine receptor = D(2) dopamine receptor (Rattus norvegicus, UniProt P61169); assay: Binding affinity at Dopamine receptor D2 in rat neostriatum frozen sections by [3H]-spiperone displacement.
Chain of D(2) dopamine receptor (P61169 whole entry): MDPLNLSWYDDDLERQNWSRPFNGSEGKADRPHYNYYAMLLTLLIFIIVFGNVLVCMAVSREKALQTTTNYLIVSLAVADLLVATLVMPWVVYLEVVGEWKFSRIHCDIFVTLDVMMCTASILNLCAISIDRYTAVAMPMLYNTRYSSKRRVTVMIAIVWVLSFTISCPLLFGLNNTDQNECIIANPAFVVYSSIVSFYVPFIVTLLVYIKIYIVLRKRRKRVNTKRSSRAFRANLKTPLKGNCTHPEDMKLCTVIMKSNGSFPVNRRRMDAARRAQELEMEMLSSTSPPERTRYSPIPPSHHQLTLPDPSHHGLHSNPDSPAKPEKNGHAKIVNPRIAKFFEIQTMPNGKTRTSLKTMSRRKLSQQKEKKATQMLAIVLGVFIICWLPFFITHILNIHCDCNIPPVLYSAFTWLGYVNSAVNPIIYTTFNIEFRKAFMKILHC

Chain of D(1A) dopamine receptor (P18901 whole entry): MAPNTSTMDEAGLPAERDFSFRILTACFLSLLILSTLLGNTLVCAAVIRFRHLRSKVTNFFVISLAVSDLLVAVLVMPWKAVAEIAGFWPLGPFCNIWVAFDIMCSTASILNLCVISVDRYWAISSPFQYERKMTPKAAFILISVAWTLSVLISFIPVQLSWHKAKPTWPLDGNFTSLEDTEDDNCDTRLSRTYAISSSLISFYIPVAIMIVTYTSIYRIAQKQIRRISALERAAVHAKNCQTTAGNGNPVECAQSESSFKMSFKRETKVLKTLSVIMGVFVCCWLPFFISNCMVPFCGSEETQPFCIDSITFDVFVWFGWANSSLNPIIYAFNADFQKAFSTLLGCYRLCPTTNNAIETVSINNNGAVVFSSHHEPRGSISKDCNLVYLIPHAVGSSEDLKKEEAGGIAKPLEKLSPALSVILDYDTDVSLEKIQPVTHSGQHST

SMILES | Ki (D(1A) dopamine receptor) [nM] | Ki (D(2) dopamine receptor) [nM]
C[C@@]1(c2ccccc2)c2cc(O)c(O)cc2C[C@@]1(C)N | 5.5 | > 1000
N[C@@H]1Cc2ccc(O)cc2[C@H]1c1ccccc1 (stereo in doubt; (+)-14a) | 2.5 | 0.59
N[C@@H]1Cc2cc(O)ccc2[C@H]1c1ccccc1 (stereo in doubt; (+)-14b) | 1.87 | > 1000
CCCN(C)[C@@H]1Cc2ccc(O)cc2[C@H]1c1ccccc1 (stereo in doubt; (+)-17a) | 0.9 | 0.3
N[C@@H]1Cc2ccc(O)cc2[C@H]1c1ccccc1 (stereo in doubt; (-)-14a) | 34.5 | 0.89
CCCN(C)[C@@H]1Cc2ccc(O)cc2[C@H]1c1ccccc1 (stereo in doubt; (-)-17a) | 0.88 | 0.34
CCCN(C)[C@@H]1Cc2cc(O)ccc2[C@H]1c1ccccc1 (stereo in doubt; (-)-17b) | > 1000 | > 1000

More lines, now with the values ahead:

Ki (D(1A) dopamine receptor) [nM] | Ki (D(2) dopamine receptor) [nM] | SMILES
28.5 | 51.5 | CCCN(CCC)[C@@H]1Cc2ccc(O)cc2[C@H]1c1ccccc1 (stereo in doubt; (+)-15a)
1.4 | > 1000 | CCCN(CCC)[C@@H]1Cc2cc(O)ccc2[C@H]1c1ccccc1 (stereo in doubt; (+)-15b)
3 | 37.5 | C=CCN(C)[C@@H]1Cc2ccc(O)cc2[C@H]1c1ccccc1 (stereo in doubt; (+)-16a)
> 1000 | > 1000 | C=CCN(C)[C@@H]1Cc2cc(O)ccc2[C@H]1c1ccccc1 (stereo in doubt; (+)-16b)
> 1000 | > 1000 | CCCN(C)[C@@H]1Cc2cc(O)ccc2[C@H]1c1ccccc1 (stereo in doubt; (+)-17b)
18.7 | > 1000 | N[C@@H]1Cc2cc(O)ccc2[C@H]1c1ccccc1 (stereo in doubt; (-)-14b)
26.4 | 0.84 | CCCN(CCC)[C@@H]1Cc2ccc(O)cc2[C@H]1c1ccccc1 (stereo in doubt; (-)-15a)
1.76 | > 1000 | CCCN(CCC)[C@@H]1Cc2cc(O)ccc2[C@H]1c1ccccc1 (stereo in doubt; (-)-15b)
0.79 | 0.43 | C=CCN(C)[C@@H]1Cc2ccc(O)cc2[C@H]1c1ccccc1 (stereo in doubt; (-)-16a)
> 1000 | > 1000 | C=CCN(C)[C@@H]1Cc2cc(O)ccc2[C@H]1c1ccccc1 (stereo in doubt; (-)-16b)
